What was measured:
[1] = test system: MT-2 human T-cells; assay: Cytotoxicity: inhibition of MT-2 cell growth, MTT; type: cell-based; settings: MT-2 cells
In short: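 Run alongside the HIV-1 IIIB protection assay in MT-2 human T-cells, with the MTT colorimetric method as read-out. CC50 is the concentration that inhibits MT-2 cell growth by 50%, obtained at the same time as the EC50 for protection of infected cells.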

[2] = test system: IIIB strain of HIV-1; type: cell-based; settings: HIV-1 IIIB, MT-2 cells

Structure (SMILES)	cytotoxicity [1] [µM]	anti-viral activity below CC50 level [2]
COc1nc(Nc2ccc(C#N)c(OCC=C(C)C)c2)nc(OCCOc2nc(Nc3ccc(C#N)c(OCC=C(C)C)c3)nc(OC)n2)n1 [Compound 6a]	20 to 40	–
COc1nc(Nc2ccc(C#N)c(OCC=C(C)C)c2)nc(OCCCOc2nc(Nc3ccc(C#N)c(OCC=C(C)C)c3)nc(OC)n2)n1 [Compound 6b]	20 to 40	–
COc1nc(NCCNc2nc(Nc3ccc(C#N)c(OCC=C(C)C)c3)nc(OC)n2)nc(Nc2ccc(C#N)c(OCC=C(C)C)c2)n1 [Compound 6e]	–	did not show anti-viral activity below their CC50 levels
COc1nc(NCCCNc2nc(Nc3ccc(C#N)c(OCC=C(C)C)c3)nc(OC)n2)nc(Nc2ccc(C#N)c(OCC=C(C)C)c2)n1 [Compound 6f]	–	did not show anti-viral activity below their CC50 levels
